In ChEMBL document CHEMBL1821556, “Structure-activity relationships of antitubercular nitroimidazoles. 3. Exploration of the linker and lipophilic tail of ((s)-2-nitro-6,7-dihydro-5H-imidazo[2,1-b][1,3]oxazin-6-yl)-(4-trifluoromethoxybenzyl)amine (6-amino PA-824)” (J Med Chem, 2011):

What was measured:
[1] = substrate: CN(Cc1ccc(OC(F)(F)F)cc1)[C@@H]1COc2nc([N+](=O)[O-])cn2C1; assay: (§1) Ratio of Kcat to Km for Mycobacterium tuberculosis deazaflavin-dependent nitroreductase
Summary of the method: (§2)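 Each compound was tested as a substrate of Mtb deazaflavin-dependent nitroreductase (Ddn). kcat/KM was derived from the kinetics of reduced F420 reoxidation. Assays were repeated in two independent laboratories until concordant, and values are averages of multiple measurements.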

[2] = substrate: COC(=O)c1cc(CN[C@@H]2COc3nc([N+](=O)[O-])cn3C2)ccc1OC(F)(F)F; assay: as §1; summary of the method: as §2
[3] = substrate: COc1cc(CN[C@@H]2COc3nc([N+](=O)[O-])cn3C2)ccc1OC(F)(F)F; assay: as §1; summary of the method: as §2
[4] = substrate: CCCN(Cc1ccc(OC(F)(F)F)cc1)[C@@H]1COc2nc([N+](=O)[O-])cn2C1; assay: as §1; summary of the method: as §2
[5] = substrate: CC(=O)N(Cc1ccc(OC(F)(F)F)cc1)[C@@H]1COc2nc([N+](=O)[O-])cn2C1; assay: as §1; summary of the method: as §2
[6] = substrate: O=[N+]([O-])c1cn2c(n1)OC[C@@H](NCc1ccc(OC(F)(F)F)cc1O)C2; assay: as §1; summary of the method: as §2
[7] = substrate: O=[N+]([O-])c1cn2c(n1)OC[C@@H](NCc1ccc(OC(F)(F)F)cc1Oc1ccccc1)C2; assay: as §1; summary of the method: as §2
[8] = substrate: O=C(c1ccc(Cl)cc1)N(Cc1ccc(OC(F)(F)F)cc1)[C@@H]1COc2nc([N+](=O)[O-])cn2C1; assay: as §1; summary of the method: as §2
[9] = substrate: O=[N+]([O-])c1cn2c(n1)OC[C@@H](NCc1ccc(OC(F)(F)F)cc1Br)C2; assay: as §1; summary of the method: as §2
[10] = substrate: O=[N+]([O-])c1cn2c(n1)OC[C@@H](NC(CCO)c1ccc(OC(F)(F)F)cc1)C2; assay: as §1; summary of the method: as §2
[11] = substrate: CCCC(N[C@@H]1COc2nc([N+](=O)[O-])cn2C1)c1ccc(OC(F)(F)F)cc1; assay: as §1; summary of the method: as §2
[12] = substrate: O=[N+]([O-])c1cn2c(n1)OC[C@@H](NCc1ccc(OC(F)(F)F)cc1OCc1ccccc1)C2; assay: as §1; summary of the method: as §2
[13] = substrate: COc1cc(CO[C@@H]2COc3nc([N+](=O)[O-])cn3C2)ccc1OC(F)(F)F; assay: as §1; summary of the method: as §2
[14] = substrate: O=[N+]([O-])c1cn2c(n1)OC[C@@H](OCc1ccc(OC(F)(F)F)cc1)C2; assay: as §1; summary of the method: as §2
[15] = substrate: O=[N+]([O-])c1cn2c(n1)OC[C@@H](NCc1ccc(OC(F)(F)F)cc1N1CCOCC1)C2; assay: as §1; summary of the method: as §2
[16] = substrate: O=[N+]([O-])c1cn2c(n1)OC[C@@H](NCc1ccc(OC(F)(F)F)cc1)C2; assay: as §1; summary of the method: as §2
[17] = substrate: CN1CCN(c2cc(OC(F)(F)F)ccc2CN[C@@H]2COc3nc([N+](=O)[O-])cn3C2)CC1; assay: as §1; summary of the method: as §2
[18] = substrate: O=[N+]([O-])c1cn2c(n1)OC[C@@H](NC(c1ccc(OC(F)(F)F)cc1)c1ncc[nH]1)C2; assay: as §1; summary of the method: as §2
[19] = substrate: O=C(c1cccc(Cl)c1)N(Cc1ccc(OC(F)(F)F)cc1)[C@@H]1COc2nc([N+](=O)[O-])cn2C1; assay: as §1; summary of the method: as §2
[20] = substrate: O=[N+]([O-])c1cn2c(n1)OC[C@@H](NCc1ccc(OC(F)(F)F)c(Cl)c1)C2; assay: as §1; summary of the method: as §2
[21] = substrate: O=[N+]([O-])c1cn2c(n1)OC[C@@H](NC(CO)c1ccc(OC(F)(F)F)cc1)C2; assay: as §1; summary of the method: as §2
[22] = substrate: CCC(N[C@@H]1COc2nc([N+](=O)[O-])cn2C1)c1ccc(OC(F)(F)F)cc1; assay: as §1; summary of the method: as §2
[23] = substrate: O=C(c1ccccc1)N(Cc1ccc(OC(F)(F)F)cc1)[C@@H]1COc2nc([N+](=O)[O-])cn2C1; assay: as §1; summary of the method: as §2
[24] = substrate: NC(=O)C(N[C@@H]1COc2nc([N+](=O)[O-])cn2C1)c1ccc(OC(F)(F)F)cc1; assay: as §1; summary of the method: as §2
[25] = substrate: O=[N+]([O-])c1cn2c(n1)OC[C@@H](OCc1ccc(OC(F)(F)F)c(F)c1)C2; assay: as §1; summary of the method: as §2
[26] = substrate: CCCCC(N[C@@H]1COc2nc([N+](=O)[O-])cn2C1)c1ccc(OC(F)(F)F)cc1; assay: as §1; summary of the method: as §2
[27] = substrate: COc1cc(OC(F)(F)F)ccc1CN[C@@H]1COc2nc([N+](=O)[O-])cn2C1; assay: as §1; summary of the method: as §2
[28] = substrate: O=[N+]([O-])c1cn2c(n1)OC[C@@H](NCc1ccc(OC(F)(F)F)c(Oc3ccccc3)c1)C2; assay: as §1; summary of the method: as §2
[29] = substrate: O=[N+]([O-])c1cn2c(n1)OC[C@@H](NCc1ccc(OC(F)(F)F)c(F)c1)C2; assay: as §1; summary of the method: as §2
[30] = substrate: CCNC(=O)N(Cc1ccc(OC(F)(F)F)cc1)[C@@H]1COc2nc([N+](=O)[O-])cn2C1; assay: as §1; summary of the method: as §2
[31] = substrate: O=[N+]([O-])c1cn2c(n1)OC[C@@H](NCc1ccc(OC(F)(F)F)cc1OCC1CC1)C2; assay: as §1; summary of the method: as §2
[32] = substrate: O=C(c1ccccc1Cl)N(Cc1ccc(OC(F)(F)F)cc1)[C@@H]1COc2nc([N+](=O)[O-])cn2C1; assay: as §1; summary of the method: as §2
[33] = substrate: O=[N+]([O-])c1cn2c(n1)OC[C@@H](NCc1ccc(OC(F)(F)F)c(N3CCOCC3)c1)C2; assay: as §1; summary of the method: as §2
[34] = substrate: O=[N+]([O-])c1cn2c(n1)OC[C@@H](NCc1ccc(OC(F)(F)F)cc1OC1CC1)C2; assay: as §1; summary of the method: as §2
[35] = substrate: CC(C)N(Cc1ccc(OC(F)(F)F)cc1)[C@@H]1COc2nc([N+](=O)[O-])cn2C1; assay: as §1; summary of the method: as §2
[36] = substrate: CC(N[C@@H]1COc2nc([N+](=O)[O-])cn2C1)c1ccc(OC(F)(F)F)cc1; assay: as §1; summary of the method: as §2
[37] = substrate: O=[N+]([O-])c1cn2c(n1)OC[C@@H](NC(c1ccc(OC(F)(F)F)cc1)c1ncco1)C2; assay: as §1; summary of the method: as §2
[38] = substrate: CN1CCN(c2cc(CN[C@@H]3COc4nc([N+](=O)[O-])cn4C3)ccc2OC(F)(F)F)CC1; assay: as §1; summary of the method: as §2
[39] = substrate: O=[N+]([O-])c1cn2c(n1)OC[C@@H](OCc1ccc(OC(F)(F)F)c(O)c1)C2; assay: as §1; summary of the method: as §2
[40] = substrate: O=[N+]([O-])c1cn2c(n1)OC[C@@H](NCc1ccc(OC(F)(F)F)cc1F)C2; assay: as §1; summary of the method: as §2
[41] = substrate: O=CN(Cc1ccc(OC(F)(F)F)cc1)[C@@H]1COc2nc([N+](=O)[O-])cn2C1; assay: as §1; summary of the method: as §2
[42] = substrate: O=[N+]([O-])c1cn2c(n1)OC[C@@H](NCc1ccc(OC(F)(F)F)c(O)c1)C2; assay: as §1; summary of the method: as §2
[43] = substrate: O=[N+]([O-])c1cn2c(n1)OC[C@@H](NCc1ccc(OC(F)(F)F)cc1N1CCCCC1)C2; assay: as §1; summary of the method: as §2
[44] = substrate: O=[N+]([O-])c1cn2c(n1)OC[C@@H](NCc1ccc(OC(F)(F)F)cc1Cl)C2; assay: as §1; summary of the method: as §2

B1: Deazaflavin-dependent nitroreductase (Mycobacterium tuberculosis), P9WP15 (protein)
chain: MPKSPPRFLNSPLSDFFIKWMSRINTWMYRRNDGEGLGGTFQKIPVALLTTTGRKTGQPRVNPLYFLRDGGRVIVAASKGGAEKNPMWYLNLKANPKVQVQIKKEVLDLTARDATDEERAEYWPQLVTMYPSYQDYQSWTDRTIPIVVCEP
Protein B1 has a kcat/Km [1] of 0.25, a kcat/Km [2] of 0.17 and a kcat/Km [3] of 0.19. It also gave a kcat/Km [4] of 0.32, a kcat/Km [5] of 0.02 and a kcat/Km [6] of 0.18. For the same protein, the kcat/Km [7] was 0.42, the kcat/Km [8] was 0.37 and the kcat/Km [9] was 0.25. It also gave a kcat/Km [10] of 0.21, a kcat/Km [11] of 0.31 and a kcat/Km [12] of 0.31. For the same protein, the kcat/Km [13] was 0.24, the kcat/Km [14] was 0.15 and the kcat/Km [15] was 0.19. It also gave a kcat/Km [16] of 0.17, a kcat/Km [17] of 0.17 and a kcat/Km [18] of 0.17. It also gave a kcat/Km [19] of 0.25, a kcat/Km [20] of 0.31 and a kcat/Km [21] of 0.15. It also gave a kcat/Km [22] of 0.14, a kcat/Km [23] of 0.16 and a kcat/Km [24] of 0.12. It also gave a kcat/Km [25] of 0.33, a kcat/Km [26] of 0.4 and a kcat/Km [27] of 0.15. It also gave a kcat/Km [28] of 0.13, a kcat/Km [29] of 0.21 and a kcat/Km [30] of 0. For the same protein, the kcat/Km [31] was 0.37, the kcat/Km [32] was 0.13 and the kcat/Km [33] was 0.1. It also gave a kcat/Km [34] of 0.31, a kcat/Km [35] of 0.04 and a kcat/Km [36] of 0.09. It also gave a kcat/Km [37] of 0.2, a kcat/Km [38] of 0.16 and a kcat/Km [39] of 0.14. The kcat/Km [40] was 0.2, the kcat/Km [41] was 0.07 and the kcat/Km [42] was 0.13. For the same protein, the kcat/Km [43] was 0.42 and the kcat/Km [44] was 0.27.
